How the values were obtained:
[1] = test system: Influenza B virus; assay: Antiviral activity against Influenza B virus infected in MDCK cells assessed as reduction of virus-induced cytopathic effect after 3 days by colorimetric formazan-based MTS assay; format: functional, organism-based; conditions: 72 h
Outline: (§1)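 Confluent cell monolayers were infected with 100 CCID50 of virus, and serial dilutions of compound were added at the time of infection.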

[2] = test system: Influenza A virus H3N2; assay: Antiviral activity against Influenza A virus H3N2 infected MDCK cells assessed as reduction of virus-induced cytopathic effect after 3 days by colorimetric formazan-based MTS assay; format: functional, organism-based; conditions: 72 h; outline: as §1
[3] = test system: Human alphaherpesvirus 1; assay: Antiviral activity against Human herpesvirus 1 strain KOS infected human HEL cells assessed as reduction of virus-induced cytopathic effect after 3 days by colorimetric formazan-based MTS assay; format: functional, organism-based; conditions: Human alphaherpesvirus 1, KOS, 72 h; outline: as §1
[4] = test system: Felid alphaherpesvirus 1; assay: Antiviral activity against Felid herpesvirus 1 infected cat CRFK cells assessed as reduction of virus-induced cytopathic effect after 3 days by colorimetric formazan-based MTS assay; format: functional, organism-based; conditions: Felid alphaherpesvirus 1, CRFK, 72 h
Outline: (§2)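 Cells grown to confluency in 96-well plates ([…], Vero for lines 9–10) were infected with 100 CCID50 of virus, and serial compound dilutions were added at infection. Plates were incubated at 37 °C for 3 days, until complete CPE appeared in untreated virus controls.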

[5] = test system: Feline infectious peritonitis virus; assay: Antiviral activity against Feline Infectious peritonitis virus infected cat CRFK cells assessed as reduction of virus-induced cytopathic effect after 3 days by colorimetric formazan-based MTS assay; format: functional, organism-based; conditions: Alphacoronavirus 1, CRFK, 72 h; outline: as §1
[6] = Cytotoxicity against Felis catus (cat) CRFK cells assessed as change in cellular morphology; format: cell-based; conditions: crfk
Outline: (§3)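 Uninfected cells were exposed to compound in parallel with the antiviral cultures. The read-out is the minimum cytotoxic concentration that causes a microscopically detectable alteration of normal cell morphology.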

[7] = Inhibition of beta lactamase assessed as increase in time taken for iodine decolorization relative to control; design: concentration or dose not given beside the values; conditions: concentration not given here
[8] = Inhibition of beta lactamase assessed as time for decolorization of iodine (reference value: 79.5 secs)
[9] = test system: CCRF-CEM; assay: Cytotoxicity against Homo sapiens (human) CEM cells assessed as growth inhibition after 72 hr by coulter counter analysis; format: functional, cell-based
Outline: (§4)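 Cells in growth medium were allowed to proliferate with variable compound amounts at 37 °C in a humidified CO2 atmosphere. Incubation ran 48 h for L1210, 72 h for CEM and 96 h for HeLa. Cells were then counted with a Coulter counter.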

[10] = test system: L1210; assay: Cytotoxicity against Mus musculus (mouse) L1210 cells assessed as growth inhibition after 48 hr by coulter counter analysis; format: functional, cell-based; conditions: L1210, 48 h; outline: as §4
[11] = test system: Influenza A virus; assay: Antiviral activity against Unidentified Influenza A virus (H1N1) infected MDCK cells assessed as reduction of virus-induced cytopathic effect after 3 days by colorimetric formazan-based MTS assay; format: functional, organism-based; conditions: 72 h; outline: as §1
[12] = (§5) Cytotoxicity against MDCK cells assessed as change in cellular morphology; format: cell-based, Canis lupus familiaris; conditions: dog, MDCK cells; outline: as §3
[13] = test system: MDCK; assay: as §5; format: cell-based, Canis lupus familiaris; conditions: dog, mdck; outline: as §3
[14] = test system: Punta Toro virus; assay: Antiviral activity against Punta Toro virus infected in African green monkey Vero cells assessed as reduction of virus-induced cytopathic effect after 3 days by colorimetric formazan-based MTS assay; format: functional, organism-based; conditions: 72 h; outline: as §1
[15] = test system: Coxsackievirus B4; assay: Antiviral activity against Human coxsackievirus B4 infected African green monkey Vero cells assessed as reduction of virus-induced cytopathic effect after 3 days by colorimetric formazan-based MTS assay; format: functional, organism-based; conditions: Enterovirus B, 72 h; outline: as §1
[16] = test system: Respirovirus muris; assay: Antiviral activity against Sendai virus infected African green monkey Vero cells assessed as reduction of virus-induced cytopathic effect after 3 days by colorimetric formazan-based MTS assay; format: functional, organism-based; conditions: 72 h
[17] = test system: Mammalian orthoreovirus 1; assay: Antiviral activity against Mammalian orthoreovirus 1 infected African green monkey Vero cells assessed as reduction of virus-induced cytopathic effect after 3 days by colorimetric formazan-based MTS assay; format: functional, organism-based; conditions: Mammalian orthoreovirus 1, Vero, 72 h; outline: as §2
[18] = test system: Human respirovirus 3; assay: Antiviral activity against Human parainfluenza virus 3 infected African green monkey Vero cells assessed as reduction of virus-induced cytopathic effect after 3 days by colorimetric formazan-based MTS assay; format: functional, organism-based; conditions: Human respirovirus 3, Vero, 72 h; outline: as §2
[19] = Cytotoxicity against Chlorocebus aethiops (African green monkey) Vero cells assessed as change in cellular morphology; format: cell-based; conditions: chlorocebus sabaeus
[20] = test system: Respiratory syncytial virus; assay: Antiviral activity against Respiratory syncytial virus infected human HeLa cells assessed as reduction of virus-induced cytopathic effect after 3 days by colorimetric formazan-based MTS assay; format: functional, organism-based; conditions: 72 h; outline: as §1
[21] = test system: Vesicular stomatitis virus; assay: Antiviral activity against Vesicular stomatitis virus infected human HeLa cells assessed as reduction of virus-induced cytopathic effect after 3 days by colorimetric formazan-based MTS assay; format: functional, organism-based; conditions: 72 h; outline: as §1
[22] = test system: Coxsackievirus B4; assay: Antiviral activity against Human coxsackievirus B4 infected human HeLa cells assessed as reduction of virus-induced cytopathic effect after 3 days by colorimetric formazan-based MTS assay; format: functional, organism-based; conditions: Enterovirus B, 72 h; outline: as §1
[23] = (§6) Cytotoxicity against Homo sapiens (human) HeLa cells assessed as change in cellular morphology; format: cell-based; conditions: HeLa cells; outline: as §3
[24] = test system: HeLa; assay: as §6; format: cell-based; conditions: hela; outline: as §3
[25] = test system: Human alphaherpesvirus 1; assay: Antiviral activity against acyclovir-resistant thymidine kinase negative Human herpesvirus 1 strain KOS infected human HEL cells assessed as reduction of virus-induced cytopathic effect after 3 days by colorimetric formazan-based MTS assay; format: functional, organism-based; conditions: Human alphaherpesvirus 1, KOS, 72 h; outline: as §1
[26] = test system: Vesicular stomatitis virus; assay: Antiviral activity against Vesicular stomatitis virus infected human HEL cells assessed as reduction of virus-induced cytopathic effect after 3 days by colorimetric formazan-based MTS assay; format: functional, organism-based; conditions: 72 h; outline: as §1
[27] = test system: Vaccinia virus; assay: Antiviral activity against Vaccinia virus infected human HEL cells assessed as reduction of virus-induced cytopathic effect after 3 days by colorimetric formazan-based MTS assay; format: functional, organism-based; conditions: Orthopoxvirus vaccinia, 72 h; outline: as §1
[28] = test system: Human alphaherpesvirus 2; assay: Antiviral activity against Human herpesvirus 2 strain G infected human HEL cells assessed as reduction of virus-induced cytopathic effect after 3 days by colorimetric formazan-based MTS assay; format: functional, organism-based; conditions: Human alphaherpesvirus 2, strain G, 72 h; outline: as §1
[29] = Cytotoxicity against Homo sapiens (human) HEL cells assessed as change in cellular morphology; format: cell-based
[30] = test system: Candida albicans; assay: Antifungal activity against Candida albicans assessed as growth inhibition at 50 ug/ml by cup-plate method (reference value: 8 to 10 mm); format: functional; conditions: read-out: DIZ
[31] = test system: Aspergillus niger; assay: Antifungal activity against Aspergillus niger assessed as growth inhibition at 50 ug/ml by cup-plate method (reference value: 8 to 10 mm); format: functional; conditions: read-out: DIZ
[32] = test system: Salmonella typhi; assay: Antibacterial activity against Salmonella enterica subsp. enterica serovar Typhi assessed as growth inhibition at 50 ug/ml by cup-plate method (reference value: 8 to 10 mm); format: functional; conditions: read-out: DIZ
[33] = test system: Proteus vulgaris; assay: Antibacterial activity against Proteus vulgaris assessed as growth inhibition at 50 ug/ml by cup-plate method (reference value: 8 to 10 mm); format: functional; conditions: read-out: DIZ
[34] = test system: Escherichia coli; assay: Antibacterial activity against Escherichia coli assessed as growth inhibition at 50 ug/ml by cup-plate method (reference value: 8 to 10 mm); format: functional; conditions: read-out: DIZ
[35] = test system: Bacillus subtilis; assay: Antibacterial activity against Bacillus subtilis assessed as growth inhibition at 50 ug/ml by cup-plate method (reference value: 8 to 10 mm); format: functional; conditions: read-out: DIZ
[36] = test system: Klebsiella pneumoniae; assay: Antibacterial activity against Klebsiella pneumoniae assessed as growth inhibition at 50 ug/ml by cup-plate method (reference value: 8 to 10 mm); format: functional; conditions: read-out: DIZ
[37] = test system: Staphylococcus aureus; assay: Antibacterial activity against Staphylococcus aureus assessed as growth inhibition at 50 ug/ml by cup-plate method (reference value: 8 to 10 mm); format: functional; conditions: read-out: DIZ

Work on CCN(CC)CN1C(=O)/C(=N/NC(=S)Nc2ccccc2)c2ccccc21 yielded an EC50 [1] of over 0.16 µM, an EC50 [2] of over 0.16 µM and an EC50 [3] of 20 µM. The EC50 [4] was over 20 µM, the EC50 [5] was over 20 µM and the CC50 [6] was 32.3 µM. The inhibition [7] was 50.2%, the TIME [8] was 0.0443 h and the IC50 [9] was 11 µM. It also gave an IC50 [10] of 13 µM, an EC50 [11] of over 0.16 µM and an MCC [12] of 800 nM. For the same compound, the CC50 [13] was 1.6 µM, the EC50 [14] was over 20 µM and the EC50 [15] was over 20 µM. It also gave an EC50 [16] of over 20 µM, an EC50 [17] of over 20 µM and an EC50 [18] of over 20 µM. It also gave an MCC [19] of 100 µM, an EC50 [20] of over 20 µM and an EC50 [21] of over 20 µM. It also gave an EC50 [22] of over 20 µM, an MCC [23] of at least 20 µM and a CC50 [24] of 10.8 µM. It also gave an EC50 [25] of over 100 µM, an EC50 [26] of over 100 µM and an EC50 [27] of 20 µM. The EC50 [28] was 15 µM, the MCC [29] was over 100 µM and the zone of inhibition at 50 µg/mL [30] was 21 mm. The zone of inhibition at 50 µg/mL [31] was 21 mm, the zone of inhibition at 50 µg/mL [32] was 21 mm and the zone of inhibition at 50 µg/mL [33] was 21 mm. It also gave a zone of inhibition at 50 µg/mL [34] of 11 mm, a zone of inhibition at 50 µg/mL [35] of 11 mm and a zone of inhibition at 50 µg/mL [36] of 11 mm. For the same compound, the zone of inhibition at 50 µg/mL [37] was 11 mm.

With CCN(CC)CN1C(=O)/C(=N/NC(=S)Nc2ccc(OC)cc2)c2ccccc21 the EC50 [1] was over 0.8 µM, the EC50 [2] was over 0.8 µM and the EC50 [3] was over 20 µM. The EC50 [4] was over 0.8 µM, the EC50 [5] was over 0.8 µM and the CC50 [6] was 3.5 µM. For the same compound, the inhibition [7] was 35.7%, the TIME [8] was 0.0343 h and the IC50 [9] was 1.9 µM. The IC50 [10] was 2.4 µM, the EC50 [11] was over 0.8 µM and the MCC [12] was 4000 nM. It also gave a CC50 [13] of 9.2 µM, an EC50 [14] of over 0.8 µM and an EC50 [15] of over 0.8 µM. It also gave an EC50 [16] of over 0.8 µM, an EC50 [17] of over 0.8 µM and an EC50 [18] of over 0.8 µM. It also gave an MCC [19] of 4 µM, an EC50 [20] of over 4 µM and an EC50 [21] of over 4 µM. For the same compound, the EC50 [22] was over 4 µM, the MCC [23] was at least 4 µM and the CC50 [24] was over 100 µM. For the same compound, the EC50 [25] was over 20 µM, the EC50 [26] was over 20 µM and the EC50 [27] was over 20 µM. The EC50 [28] was over 20 µM, the MCC [29] was 100 µM and the zone of inhibition at 50 µg/mL [30] was 11 mm. It also gave a zone of inhibition at 50 µg/mL [31] of 11 mm, a zone of inhibition at 50 µg/mL [32] of 21 mm and a zone of inhibition at 50 µg/mL [33] of 21 mm. For the same compound, the zone of inhibition at 50 µg/mL [34] was 11 mm, the zone of inhibition at 50 µg/mL [35] was 11 mm and the zone of inhibition at 50 µg/mL [36] was 11 mm. The zone of inhibition at 50 µg/mL [37] was 11 mm.
